Screening data from PubChem.
Most compounds without a hit are left out; they make up all but 1.2% or so of the library.
PMI act – phosphomannose isomerase (human) activation | purified human PMI, coupled resazurin fluorescence, 20 min; stronger effect = higher value; 1 = vehicle control, 0 substrate-free wells | P34949 | 0.005% of 190,000 active | activation factor at 20 µM;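 active = activation factor of 2 or more at 20 µM, relative to plate controls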
p47phox inh – blocks human p47phox regulatory protein of NADPH oxidases | 0.53% of 220,000 active | inhibition, % at 24.7 µM | p47phox/p22phox peptide binding, fluorescence polarization, 2 h;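 active = inhibition above about 30%, limit read from the data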
Target sequence (P14598 whole entry, looked up): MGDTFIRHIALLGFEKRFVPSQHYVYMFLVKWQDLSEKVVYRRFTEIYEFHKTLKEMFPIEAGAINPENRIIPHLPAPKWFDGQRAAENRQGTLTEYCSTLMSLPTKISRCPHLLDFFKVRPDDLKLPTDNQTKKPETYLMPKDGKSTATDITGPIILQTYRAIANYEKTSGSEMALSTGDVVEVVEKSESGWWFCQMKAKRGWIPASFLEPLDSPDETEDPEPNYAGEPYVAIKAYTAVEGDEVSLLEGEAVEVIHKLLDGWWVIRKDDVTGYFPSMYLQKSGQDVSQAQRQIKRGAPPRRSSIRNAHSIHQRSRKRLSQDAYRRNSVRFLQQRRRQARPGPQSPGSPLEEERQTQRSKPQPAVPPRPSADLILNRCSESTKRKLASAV
PMI act hi M6P – PMI (human) activation, high substrate; AID 1216; coupled PMI enzyme assay, resazurin fluorescence, 20 min; stronger effect = higher value; 1 = untreated enzyme, 0 = substrate-free blank; 0.34% of 190,000 active; activation factor at 20 µM;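 active = activation factor of 2 or more at 20 µM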
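Test system: human phosphomannose isomerase with PGI, G6PDH, diaphorase coupling enzymes / Doses: 20 µM compound, 1% DMSO / Times: enzyme reaction with compound 20 min at room temperature / Measured by: Diaphorase-driven resazurin-to-resorufin fluorescence, excitation 544, emission 590 nm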
Diaphorase act – activates diaphorase or chemically reduces, flagging diaphorase assay artifacts; Diaphorase/resazurin coupled assay, resorufin fluorescence, 16 min; stronger effect = higher value; 1 = vehicle wells, 0 = NADH-free wells; activation factor at 20 µM; 0.005% of 190,000 active; AID 1229;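 active = diaphorase activity raised at least twofold by the compound at 20 µM; inactive = activation factor below 2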
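System – purified diaphorase enzyme from Clostridium kluyveri · Input – enzyme 0.07 U/mL final · Also added – final NADH 0.114 mM, resazurin 0.1 mM · Measured by – fluorescence of resorufin, 544 nm excitation, 590 nm emission · Timing – 16 min enzyme reaction, ambient temperature · Measure – resorufin increase flagging diaphorase activators or reducers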
Redox H2O2 prof – compounds producing H2O2 with reducing agent – biochemical, NIH compound library profiling, artefact control for MLSCN library redox annotation, primary screen; activation, % at 10 µM; DTT-dependent redox cycling H2O2, phenol red/HRP absorbance; 100% = 100 µM peroxide control, 0% = buffer; 0.03% of 200,000 active; AID 878;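 active = activation of at least 50% relative to the plate's high and low controls in the primary single-dose screen; inactive = activation below 50%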;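 note: compound incubated with DTT at 0.8 mM final as the reducing agent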
Efa HMGR inh – blocks class II HMG-CoA reductase of Enterococcus faecalis; inhibition, % at 10 µM; AID 1066; purified E. faecalis HMGR, NADPH absorbance 340 nm kinetic; 0.41% of 190,000 active;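 active = inhibition above a set limit, the median over all tested compounds plus 3 SD, cut at about 9.5% in these data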;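 note: enzyme runs in reverse so mevalonate oxidation gives rising NADPH absorbance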
Numbers stand for hits; i = inactive; nt = no result shown.

SMILES	PMI act	p47phox inh	PMI act hi M6P	Diaphorase act	Redox H2O2 prof	Efa HMGR inh
COc1ccccc1N/N=C/c1ccc2c(c1)OCO2	i	i	2.3	i	i	i
Cc1cc(/C=C2/SC(=O)NC2=O)c(C)n1-c1ccc(N2CCOCC2)cc1	i	i	i	i	i	i
Cc1nc2ccccc2c(=O)n1NC(=O)c1ccc([N+](=O)[O-])cc1	i	i	i	i	i	i
O=C(C1=C[C@@H](c2ccc(C(F)(F)F)cc2)C[C@@H](OCCCCO)O1)N1CCN(Cc2ccc3c(c2)OCO3)CC1	i	i	i	i	i	i
CCOC(=O)C1=C(C)OC(N)=C(C#N)C1c1cc2ccccc2nc1N1CCCCC1 (stereo not given)	i	81	i	i	i	i
Cc1ccc2nc3sc(-c4nnc(-c5ccccc5[N+](=O)[O-])o4)c(N)c3cc2c1	i	44	i	i	i	i
COCCSc1nnc(NC(=O)c2ccc([N+](=O)[O-])cc2)s1	i	i	i	i	i	i
Cc1cc(N)n(-c2nc3ccccc3s2)n1	nt	i	nt	nt	i	9.6
O=C(O)[C@H](Cc1ccccc1)NC(=O)N1CCN(c2ccc(F)cc2)CC1	nt	i	nt	nt	nt	nt
Cc1ccc(CN2C(=O)CCC2C(=O)NCc2ccccc2Cl)cc1 (stereo not given)	i	i	i	i	i	i
Cc1nnc(NC(=O)CCC(=O)N2CCN(CCc3ccccc3)CC2)s1	i	nt	i	i	nt	nt
O=C1NC(=O)c2cc(NC(=O)C3CCCO3)ccc21 (stereo not given)	i	i	i	i	i	i
Nc1c(C(=O)O)ccc2c1C(=O)c1ccccc1C2=O	i	77	i	i	i	i
Nc1nc(SCC(=O)Nc2ccc([N+](=O)[O-])cc2)n[nH]1	i	i	i	i	i	i
COc1cc(CNC2CCCC2)cc(Br)c1OCC(=O)Nc1ccccc1C	i	i	i	i	i	i
O=C(CSc1nnc(C2COc3ccccc3O2)o1)Nc1nccs1 (stereo not given)	i	37	i	i	i	i
CCN(CC)c1ccc(NC(=O)Cn2c(C(C)NC(=O)c3ccccc3)nc3ccccc32)cc1 (stereo not given)	i	38.5	i	i	i	i
CCCN1CCC(=NNc2ccc(C(=O)O)cc2)CC1	i	i	3	i	i	i
CCOC(=O)Cn1c(=O)oc2cc(S(=O)(=O)NCCc3ccc(OCC)c(OCC)c3)ccc21	i	102.9	i	i	i	i
CC(C)[C@H](NS(=O)(=O)c1cccc(Cl)c1)C(=O)OCC(=O)N1CCN(c2ccccc2)CC1	i	i	2	i	i	i
O=C(O)CCC(=O)NCc1c(Cl)cccc1Sc1ccc(Cl)cc1	nt	i	nt	nt	nt	nt
O=C(OCC(=O)N1CCN(c2ccccc2)CC1)c1cccc(Cl)c1	i	i	i	i	i	i
CC1CCCCN1C(=O)C12CCC(C)(/C(=N/O)C1)C2(C)C (stereo not given)	i	37.3	i	i	i	i
COCC(=O)N1CCCC(C(=O)c2ccc3c4c(cccc24)CC3)C1 (stereo not given)	i	i	i	i	i	i
C#CCOCCOCCOCCNc1nc(N2CCOCC2)nc(N2CCN(C(=O)[C@H](Cc3cc4ccccc4[nH]3)n3cc([C@@H](N)C(C)CC)nn3)CC2)n1 (stereo not given in full)	i	i	i	i	i	i
SMILES	PMI act	p47phox inh	PMI act hi M6P	Diaphorase act	Redox H2O2 prof	Efa HMGR inh
Cc1[nH]c2c(ccc3ccccc32)c1C1C(CCN)C1(C)C (stereo not given)	i	60	i	i	i	i
Cc1ccc(NC(=O)COC(=O)CN2C(=O)NC(C)(C)C2=O)cc1S(=O)(=O)N1CCOCC1	i	i	i	i	i	9.7
COc1ccc(CC(=O)OCC(=O)Nc2ccc(N3CCOCC3)cc2)cc1	nt	i	nt	nt	nt	nt
Cc1ccc(OC(=O)C2c3ccccc3Oc3ccccc32)cc1C	i	i	i	i	i	i
CCN(CC)S(=O)(=O)c1ccc(N2CCOCC2)c(NC(=O)c2cc(-c3ccccn3)nc3ccccc23)c1	i	i	i	i	i	12.2
Cc1cc(C)n(-c2nc3ccccc3s2)n1	i	i	i	i	i	i
COC1=C(c2ccccc2)C(=O)c2ccccc2C1=O	2	i	i	i	i	i
Cn1c(=O)c2c(nc(CN3CCc4ccccc4C3)n2CCCO)n(C)c1=O	i	i	2.2	i	i	i
Cc1cc(C(F)(F)F)nn1Cc1n[nH]c(=S)n1-c1ccc(Cl)cc1	i	31	i	i	i	i
CC(C)(C)C1CCC2(CC1)NC(=S)N(c1ccccc1)N2 (stereo not given)	i	i	2.8	i	i	i
COCCn1c(SCC(=O)N2CCCc3ccccc32)nc2ccccc2c1=O	i	68	i	i	i	i
Cc1cc(C)nc(SCCn2c(N3CCOCC3)nc3c2c(=O)[nH]c(=O)n3C)n1	i	i	i	i	i	12
O=[N+]([O-])c1ccccc1-c1ccc(/C=N/n2cnnc2)o1	i	i	i	i	i	i
C#CCOCCOCCOCCNc1nc(N2CCN(C(=O)[C@H](CCCCN)n3cc([C@@H](N)CO)nn3)CC2)nc(N2CCN(C(=O)[C@H](Cc3cc4ccccc4[nH]3)n3cc([C@@H](N)Cc4ccc(O)cc4)nn3)CC2)n1	i	38.7	i	i	i	i
COc1cc(/C=N/NC(=O)Nc2ccccc2)ccc1OC(C)=O	i	i	i	i	i	i
COc1ccc(OC)c(C2C(C#N)=C(N)Oc3cc(N)ccc32)c1 (stereo not given)	i	i	i	i	i	i
O=C(NC1CCCCCC1)c1ccc(CN2CCOCC2)cc1	i	i	i	i	i	i
CCCC(=O)NC(=S)c1c(C)n(C)n(-c2ccccc2)c1=O	i	i	i	i	i	i
COc1ccc(CNC(=O)C/C(C)=N/NC(=O)COc2ccc(C)cc2Br)cc1	i	i	i	i	i	i
Cc1cc(=O)n2[nH]c(CCC(=O)O)nc2n1	nt	i	nt	nt	nt	nt
COC(=O)c1ccc2c(c1O)C(=O)c1ccccc1C2=O	i	i	i	i	i	i
O=C1NN=C(CSc2n[nH]c(=S)s2)CS1	i	i	2.1	i	i	i
CN(C)S(=O)(=O)c1ccc(-c2csnn2)s1	i	i	i	i	i	i
Cc1cc(-n2c(C)cc(C(=S)N3CCOCC3)c2C)ccc1Br	i	i	i	i	i	i
COC(=O)C1=C(C)NC(C)=C(C(=O)OC)C1C1CC=CCC1 (stereo not given)	i	i	i	i	i	14.9
SMILES	PMI act	p47phox inh	PMI act hi M6P	Diaphorase act	Redox H2O2 prof	Efa HMGR inh
COc1ccc(N=Cc2c(O)n(-c3ccc(OC)cc3)c(=O)c3ccccc23)cc1	i	32.9	i	i	i	i
CC1CCCN(C(=O)C2CCN(CC(C)c3ccccc3)CC2)C1 (stereo not given)	i	i	i	i	i	15
Cc1c(CN2CCc3c([nH]c4ccccc34)C2C2CCCCC2)cnn1C (stereo not given)	i	i	i	i	i	18.6
COc1ccc(NC(=O)N(Cc2cc3ccc(OC)cc3[nH]c2=O)CC2CCCO2)cc1 (stereo not given)	i	i	i	i	i	16.6
CCOCCCNCc1ccc(OCCC(C)C)c(OC)c1	i	nt	i	i	i	i
COc1ccc(C/C(C)=N/NC(=O)c2ccc(Cl)cc2)cc1	i	i	i	i	i	10
CCN1C(=O)/C(=C/c2nc3ccccc3c(=O)[nH]2)c2ccccc21	i	39	i	i	i	i
